WT yeast gro inh = growth inhibition of WT yeast, mitochondrial fusion screen; mitochondrial fusion phenotypic screen, WT strain; inhibition, % at 10 µM; 190,000 tested, 2.1% active; AID 1362; in the data active means inhibition above about 58%; tested in S. cerevisiae
PMI act satM6P = activators of human phosphomannose isomerase at near-saturating mannose 6-phosphate | activation factor at 20 µM | 190,000 tested, 0.34% active | coupled PMI enzyme assay, resazurin fluorescence, 20 min; hits give high values; 1 = untreated enzyme, 0 = substrate-free blank;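 active means activation factor of 2 or more at 20 µM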
Target sequence (P34949 whole entry, looked up): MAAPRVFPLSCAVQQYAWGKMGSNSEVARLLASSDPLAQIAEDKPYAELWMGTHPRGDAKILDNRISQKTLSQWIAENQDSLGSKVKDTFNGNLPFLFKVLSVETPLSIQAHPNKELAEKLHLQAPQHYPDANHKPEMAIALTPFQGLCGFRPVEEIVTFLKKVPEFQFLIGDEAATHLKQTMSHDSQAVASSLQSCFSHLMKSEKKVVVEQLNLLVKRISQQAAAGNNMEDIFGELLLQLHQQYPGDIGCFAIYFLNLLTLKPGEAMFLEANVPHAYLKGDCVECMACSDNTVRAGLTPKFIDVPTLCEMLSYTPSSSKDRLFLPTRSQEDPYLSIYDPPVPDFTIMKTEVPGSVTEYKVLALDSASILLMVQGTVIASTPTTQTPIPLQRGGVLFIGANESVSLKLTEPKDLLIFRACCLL
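Test system: human phosphomannose isomerase with PGI, G6PDH, diaphorase coupling enzymes; amount: 15 ng/mL PMI; incubation: enzyme reaction with compound 20 min at room temperature; technique: resorufin fluorescence (Ex 544/Em 590 nm) from resazurin via diaphorase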
PMI activator = phosphomannose isomerase (human) activation; purified human PMI, coupled resazurin fluorescence, 20 min; hits give high values; 1 = vehicle control, 0 substrate-free wells; activation factor at 20 µM; 190,000 tested, 0.005% active; AID 1214;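 active means activation factor of 2 or more at 20 µM, relative to plate controls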
L major viab = reduces viability of Leishmania major promastigotes. resazurin fluorescence viability. inhibition, % at 10 µM. 200,000 tested, 9% active; in the data active means inhibition above about 50%;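 further: promastigotes grown with compound for 44 hours at 28 °C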
Diaphorase act = activates diaphorase or chemically reduces, flagging diaphorase assay artifacts; activation factor at 20 µM; Diaphorase/resazurin coupled assay, resorufin fluorescence, 16 min; hits give high values; 1 = vehicle wells, 0 = NADH-free wells; 190,000 tested, 0.005% active;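 active means diaphorase activity raised at least twofold by the compound at 20 µM; inactive means activation factor below 2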
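Measured by – red resorufin fluorescence at 544/590 nm excitation/emission · Test system – Clostridium kluyveri diaphorase, purified enzyme · Incubation – reaction time 16 min, room temperature · Buffer or medium – 50 mM HEPES pH 7.4 with 4.542 mM MgCl2, 0.005% Tween 20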
* marks the source's active call; other numbers are inactive results; . = no result given. Rows were chosen to be rich in hits. Some 10% of all compounds tested hit in one or more screens of this group.

SMILES	WT yeast gro inh	PMI act satM6P	PMI activator	L major viab	Diaphorase act
Cc1ccccc1Cn1ccc(=NCc2ccccc2)cc1	13.2	0.9	0.9	100.4*	0.9
Oc1c(Br)cc(Br)cc1C=NCc1ccccc1	10.8	0.7	1.1	-13.8	0.8
CCOCCCn1c(=N)c(C(N)=S)cc2c(=O)n3cccc(C)c3nc21	5.3	1.8	1.4	43.3	0.9
COc1ccc(CNC(=O)COC(=O)/C=C/c2cccc(Br)c2)cc1OC	-2.6	1	1	-5.3	1
Cc1nc2ccccn2c1C(=O)Nc1ccc(Cl)cc1	44.0	1.1	1.2	-5.9	1.1
CC(OC(=O)c1ccccc1Br)C(=O)Nc1nc(-c2cccc([N+](=O)[O-])c2)cs1 (centres undefined)	15.2	0.8	0.8	1.5	0.7
CCOc1cc(CNCc2ccncc2)cc(Cl)c1OC	-6.0	1.1	1.2	88.7*	0.9
c1ccc(Cn2c(SCc3cn4cccnc4n3)nnc2-c2ccco2)cc1	75.9*	1	1	-6.6	0.8
CCC(C)C(NC(=O)OC(C)(C)C)C(=O)NC(C(=O)NC(C)C(N)=O)C(C)C (centres undefined)	-4.0	1.1	1	-2.3	1
O=C(Nc1ccccc1)C1=C[C@@H](c2coc3ccccc3c2=O)C[C@@H](OCCCCO)O1	-12.5	0.9	1	9.6	0.8
COc1ccc(/C=C2\CCCC3C2=NC(=S)NC3c2ccc(OC)cc2)cc1 (centres undefined)	71.6*	1.9	1.4	28.8	0.8
COc1ccc(NC(=O)Nc2cc(C)ccc2OC(F)F)c(OC)c1	8.3	0.9	0.9	67.3*	0.9
Cc1cc(N2CCOCC2)nc2ccc(NC(=S)N3CCN(c4ccccc4)CC3)cc12	17.1	0.5	0.8	4.3	0.9
O=C(Nc1ccccc1C(=O)N1CCCC1)c1ccc(Cl)c([N+](=O)[O-])c1	15.3	1	1.1	-4.7	1.2
CCOC(=O)c1cc2c(=O)n3ccccc3nc2n(C(C)C)c1=NC(=O)c1ccncc1	11.2	2.2*	1.4	52.4*	0.3
Cc1nc2ccccc2c2c(N)c3ccccc3n12	5.6	0.9	0.8	51.0*	0.8
COc1ccccc1N(Cc1ccccc1)S(=O)(=O)c1cccc(C(=O)Nc2ccc(C(C)=O)cc2)c1	-8.8	1	1	75.1*	0.9
Cc1cc(C)cc(N/C(N)=N/c2nc(C)cc(C)n2)c1	9.3	1.1	1.1	85.0*	1.1
O=C(CSc1ccccc1C(=O)NCc1ccccc1)NC1CCCCCCC1	7.9	0.9	0.8	11.7	0.9
Cc1ccc(S(=O)(=O)NCCCN2CCOCC2)c(C)c1	0.8	1.1	1.1	52.4*	0.9
CC(Sc1nnc2ccccn12)C(N)=O (centres undefined)	-5.1	1	1	13.3	0.8
COc1cc2[nH]c(=S)nc(NCCc3ccc(C)cc3)c2cc1OC	13.5	1	1	97.3*	1.1
O=c1c(-c2ccccc2)c(O)nc(SCCN2CCOCC2)n1-c1ccccc1	7.5	1	1	-2.3	0.9
Cc1ccc(Oc2nc(-c3cccnc3)nc3ccccc23)c([N+](=O)[O-])n1	-4.0	0.9	0.9	18.5	1
O=C(NCc1ccc2c(c1)OCO2)c1ccc(CS(=O)(=O)Cc2cccc(Cl)c2)o1	-10.0	0.9	0.9	79.0*	0.8
SMILES	WT yeast gro inh	PMI act satM6P	PMI activator	L major viab	Diaphorase act
COc1ccc(/C=C/C(=O)NC(=S)NNC(=O)Cc2cccs2)cc1	8.8	1.2	1.2	98.2*	1
CC12CCC(C(=O)N(CC(O)CN3CCCCCC3)C1=O)C2(C)C (centres undefined)	0.2	1	0.9	-3.1	0.9
CCOC(=O)C1=C(C)Nc2nc(SCC)nn2C1c1ccc(OC)cc1 (centres undefined)	-8.3	0.9	0.9	2.0	0.9
CN1CCN(C(=O)C2CCN(c3ncc(C(F)(F)F)cc3Cl)CC2)CC1	4.0	1	1	6.5	0.9
COc1ccc(NC(=O)Nc2cccc(OC)c2)cc1	-1.6	.	.	8.2	.
CC(C)=CCN1CCN(CCCn2cccn2)CC1CCO (centres undefined)	-0.1	1.1	1	-7.3	0.8
COc1ccc(OC)c(-c2cc(C(=O)Nc3c(C)nn(Cc4ccccc4C)c3C)no2)c1	6.4	0.9	0.9	45.9	0.8
Cc1nc(C)c(C(=O)Nc2ccc(Oc3ccccc3)cc2)o1	14.1	1	0.9	76.2*	0.8
O=C1CSC(c2nn(-c3ccccc3)cc2-c2cc3ccccc3oc2=O)N1Cc1ccco1 (centres undefined)	5.0	0.8	0.8	51.7*	0.7
CCCOc1ccc2ccccc2c1/C=N/n1c(C)nnc1-n1nc(C)cc1C	3.2	1.1	1.1	51.0*	1
CSCSC1=C(C#N)C(c2ccc(Cl)cc2)C(C(C)=O)=C(C)N1 (centres undefined)	57.2	2.1*	1.5	65.5*	0.9
C=CCn1cc(/C=N\NC(=O)c2cc3c(ccc4ccccc43)o2)c2ccccc21	12.0	1.1	1.1	100.1*	0.7
COc1cccc(/C=N/NC(=O)c2cc(C34CC5CC(CC(C5)C3)C4)[nH]n2)c1	27.6	0.9	0.9	88.9*	0.9
O=C(Nc1cccc(Cl)c1)Nc1cc(S(=O)(=O)N2CCCCC2)ccc1Cl	49.0	0.8	0.8	32.2	0.8
O=C(CN1CCC(NC(=O)c2ccccc2F)CC1)Nc1ccc2c(c1)OCCO2	-10.2	1	1.1	-3.5	0.9
CN(C)c1ccc(/C=C(\Cl)c2nc3ccccc3s2)cc1	32.9	1	0.9	5.1	1
Cc1ccc(/C=C/C(=O)NC(=S)Nc2ccccc2C(=O)NC2CCCCC2)cc1	5.3	1.1	1	83.2*	0.9
C=CCc1ccccc1OCC(O)CN1CCN(c2ccccc2F)CC1 (centres undefined)	21.8	1	0.9	68.7*	0.8
CSc1ccccc1NC(=O)c1ccccc1C	-8.5	0.9	0.9	-1.4	0.9
CN(C)c1ccc(CNCCC2CCOC(C)(C)C2)cc1 (centres undefined)	0.2	1	0.8	93.7*	0.8
O=C(O)CSc1nc2c(c(C(F)(F)F)n1)CCc1ccccc1-2	-15.1	0.8	1	-1.7	0.8
Oc1ccccc1-c1cc(-c2ccco2)[nH]n1	21.4	1.2	0.9	1.4	0.8
N#C/C(=C\c1ccc(-c2cccc([N+](=O)[O-])c2)o1)c1nnc(N2CCOCC2)n1-c1ccccc1	-17.5	0.6	1	63.1*	0.6
Cc1ccc(NC(=O)C(C)C(=O)Nc2ccc(C)cc2)cc1	10.8	1.1	1.1	7.2	1
CCN1CCN(C(=O)c2ccc(CN(c3ccccc3)S(=O)(=O)c3ccccc3)cc2)CC1	-8.1	1	1	79.9*	1
Oc1cccc(Oc2ncc(C(F)(F)F)cc2Cl)c1	8.5	1	1	-11.7	0.9

Screening results: PubChem, several laboratories
